Bioassay records as filed in PubChem BioAssay.
TDP2 absorb = TDP2 (human) inhibition, absorbance primary screen; recombinant TDP2, T5PNP hydrolysis, p-nitrophenol absorbance 415 nm; inhibition, % at 12.8 µM; hit rate 0.34% among 370,000; AID 720702;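 active = inhibition above the mean of all tested compounds plus 3 SD, set per campaign, cut at about 25% in these data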
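Material: recombinant human TDP2; quantity: TDP2 enzyme at 120 nM final; medium: Tris-HCl pH 7.5 with MgCl2; compound: single concentration, 12.8 µM nominal, with 1% DMSO; incubation: 2 h enzyme incubation at 37 °C; signal: epi absorbance; measure: percent inhibition; benchmarks: high control without enzyme, low control DMSO plus TDP2; repeats: singlicate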
PAD4 inh = PAD4 (human) enzyme inhibition. hit rate 0.41% among 330,000. recombinant PAD4, RCA probe fluorescence polarization. AID 485272. inhibition, % at 6.36 µM. Q9UM07;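 active = percent inhibition above a cutoff equal to the mean of all tested compounds plus 3 SD, cut at about 15% in these data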
SIAE inh = blocks human sialic acid acetylesterase. SIAE FP-Rh probe binding, fluorescence polarization. inhibition, % at 9.66 µM. hit rate 0.69% among 370,000. AID 1053197;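 active = inhibition above a cutoff: mean of compounds within the control limits plus 3 SD of those, cut at about 17% in these data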
GSTO1 inh = counter-screen for RBBP9 inhibitors: inhibitors of human GSTO1. recombinant GSTO1, activity-based probe fluorescence polarization. P78417. hit rate 1.1% among 300,000. inhibition, % at 5.96 µM;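 active = inhibition above the campaign mean inhibition plus 3 SD, cut at about 35% in these data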
TCR CD3 inh = blocks the human TCR-CD3 interaction; TAMRA-labeled TCR probe fluorescence, biochemical; inhibition, % at 9.4 µM; hit rate 0.37% among 360,000; AID 651800; in the data active = inhibition above about 19%;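 note: recombinant mutant TCR 2C K166C tagged with TAMRA read by polarization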
Apaf1 inhib = human Apaf-1 inhibition; O14727; reconstituted apoptosome caspase-3 activity, DEVD-Rh110 fluorescence; inhibition, % at 20 µM; hit rate 0.71% among 330,000; active = inhibition of at least 40% at 20 µM
Target sequence (O14727 whole entry, looked up): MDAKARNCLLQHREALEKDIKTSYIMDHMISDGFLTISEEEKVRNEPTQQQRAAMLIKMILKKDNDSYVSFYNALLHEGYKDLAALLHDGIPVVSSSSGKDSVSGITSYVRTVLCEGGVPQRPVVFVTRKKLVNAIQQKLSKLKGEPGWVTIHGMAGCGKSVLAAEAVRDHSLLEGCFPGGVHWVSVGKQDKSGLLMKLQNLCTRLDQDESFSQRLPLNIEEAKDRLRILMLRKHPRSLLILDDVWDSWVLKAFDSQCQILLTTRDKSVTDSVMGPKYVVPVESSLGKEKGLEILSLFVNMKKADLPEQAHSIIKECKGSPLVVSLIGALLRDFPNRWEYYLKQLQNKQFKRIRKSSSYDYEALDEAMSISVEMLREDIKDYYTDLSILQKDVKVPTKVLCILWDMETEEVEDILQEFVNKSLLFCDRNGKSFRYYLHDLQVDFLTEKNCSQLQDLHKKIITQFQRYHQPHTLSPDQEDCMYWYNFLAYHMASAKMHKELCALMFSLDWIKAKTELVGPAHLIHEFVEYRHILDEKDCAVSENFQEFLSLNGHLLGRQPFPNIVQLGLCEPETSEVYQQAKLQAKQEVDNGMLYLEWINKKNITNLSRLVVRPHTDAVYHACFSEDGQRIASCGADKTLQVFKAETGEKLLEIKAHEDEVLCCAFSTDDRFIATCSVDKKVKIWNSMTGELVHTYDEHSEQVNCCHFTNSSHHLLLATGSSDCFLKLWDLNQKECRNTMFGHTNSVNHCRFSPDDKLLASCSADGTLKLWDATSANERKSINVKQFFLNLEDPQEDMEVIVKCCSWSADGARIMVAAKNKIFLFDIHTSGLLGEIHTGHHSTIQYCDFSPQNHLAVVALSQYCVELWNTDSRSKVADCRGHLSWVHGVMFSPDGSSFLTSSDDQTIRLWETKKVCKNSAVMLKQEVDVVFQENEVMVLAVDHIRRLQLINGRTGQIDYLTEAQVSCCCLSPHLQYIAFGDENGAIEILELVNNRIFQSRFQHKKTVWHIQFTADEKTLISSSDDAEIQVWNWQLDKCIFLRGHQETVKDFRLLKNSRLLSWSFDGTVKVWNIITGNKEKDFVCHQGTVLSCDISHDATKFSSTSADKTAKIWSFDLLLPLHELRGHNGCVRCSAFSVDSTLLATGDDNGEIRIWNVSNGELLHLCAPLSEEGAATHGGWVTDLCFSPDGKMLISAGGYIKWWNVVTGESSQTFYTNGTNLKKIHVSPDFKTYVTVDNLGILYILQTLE
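Assay system – apoptosome proteins · Medium – Hepes buffer, pH 7.5 · Also added – cytochrome c with DEVD-Rh110 · Timing – 30 min compound preincubation, 50 min activation, room temperature · Detection – Rh110 fluorescence, excitation 480 nm, emission 540 nm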
Apaf-1 inh conf2 = Apaf-1 inhibition, single-dose confirmed. shares compounds with Apaf1 inhib. reconstituted apoptosome, caspase-3 DEVD-Rh110 fluorescence. inhibition, % at 20 µM. hit rate 25% among 1,800;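 active = mean inhibition of at least 40% at 20 µM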
Rh110 quench = interferes with Rh110 fluorescence, flagging false Apaf-1 inhibitors. shares compounds with Apaf1 inhib. Rh110 fluorescence interference, quenched caspase reaction. activation (fluorescence interference), % at 20 µM. 1,800 tested, under 10 active. AID 504615;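 active = signal rise of 40% or more at 20 µM, treated as a fluorescence artifact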
Apaf1 inh interf = Apaf-1 inhibitor counter-screen fluorescence artifact; shares compounds with Apaf1 inhib; fluorescence interference counterscreen, Apaf-1 assay format; IC50, µM; 460 tested, under 10 active; call rule not given here
Of the large screens only hits and unclear results are named; the others gave an inactive call (follow-up assays come after a bar, where shown). Hits are enriched below; roughly 2.4% of the tested compounds scored in any of these assays.

COC(=O)C1=C(C)N(Cc2ccccc2)C(=NCCc2c[nH]c3ccccc23)N[C@H]1c1cccc(F)c1	Apaf1 inhib 60 (no result: GSTO1 inh) | Apaf-1 inh conf2 inactive | Rh110 quench inactive
CCOC(=O)C(C(=O)c1ccccc1)C1CC(C)NC(=S)N1 (stereo not given)	none
C=CCN=C1NC(c2ccc(F)cc2)C(C(=O)OC)=C(C)N1Cc1ccccc1C(F)(F)F (stereo not given)	none (no result: PAD4 inh, GSTO1 inh, Apaf1 inhib)
CCCC(C)NC(=O)C1c2ccccc2Oc2ccccc21 (stereo not given)	none
CC(C)(C)NC(=O)COC(=O)CCC(=O)c1cccs1	none
CCCCc1oc2ccccc2c1C(=O)c1cc(I)c(OCCN(CC)CC)c(I)c1	Apaf1 inhib 53.3 (no result: TDP2 absorb) | Apaf-1 inh conf2 inactive | Rh110 quench inactive
COc1ccc(NC(=O)CN(C)S(=O)(=O)c2ccc3c(c2)CCCN3C(C)=O)cc1	none
CC(C)C[C@@H]1COc2cccc(N3CCC[C@@H]3CO)c2S(=O)(=O)N1	none (no result: PAD4 inh, GSTO1 inh, Apaf1 inhib)
Cc1ccc(Cl)cc1NC(=O)CCNC(=O)N1CC(=O)Nc2ccccc21	none
CCN1CCN(c2ccc(S(=O)(=O)N3CCCCC3)cc2NC(=O)/C=C/c2cc(OC)ccc2OC)CC1	Apaf1 inhib 45.5 | Apaf-1 inh conf2 inactive | Rh110 quench inactive
O=C(Nc1ccccc1Cl)c1c(F)c(F)c(F)c(F)c1F	none
Nc1nc(-c2ccc(Cl)cc2)cs1	none (no result: PAD4 inh, GSTO1 inh, Apaf1 inhib)
Cc1cc([N+](=O)[O-])c(C)cc1-c1ccc(/C=N/NC(=O)c2cccnc2)o1	Apaf1 inhib 55 | Apaf-1 inh conf2 inactive | Rh110 quench inactive
COC(=O)C1=C(C)N(Cc2ccccc2)C(=NCCc2c[nH]c3ccccc23)N[C@H]1c1ccccc1	Apaf1 inhib 69 (no result: TDP2 absorb, SIAE inh, GSTO1 inh, TCR CD3 inh) | Apaf-1 inh conf2 inactive | Rh110 quench inactive
CCOc1cccc2sc(N(CCCN(C)C)C(=O)c3ccc(S(=O)(=O)N(C)Cc4ccccc4)cc3)nc12	Apaf1 inhib 61.9 | Apaf-1 inh conf2 inactive | Rh110 quench inactive
Cc1ccc(SCC(=O)OCC(=O)NCCNC(=O)COC(=O)CSc2ccc(C)c(C)c2)cc1C	Apaf1 inhib 40 | Apaf-1 inh conf2 inactive | Rh110 quench inactive
COc1ccc(C2C(C#N)=C(C)NC3=C2C(=O)c2ccccc23)cc1 (stereo not given)	none
CCCCCCCCCCCCN1[C@@H](CC(=O)O)c2cc(C(F)(F)F)ccc2S1(=O)=O	Apaf1 inhib 41 | Apaf-1 inh conf2 inactive | Rh110 quench inactive
CCOC(=O)N1CCN(C(=O)c2cccc(S(=O)(=O)Nc3ccc(OC)cc3)c2)CC1	Apaf1 inhib 51 | Apaf-1 inh conf2 inactive | Rh110 quench inactive
CC/C(=C(\c1ccccc1)c1ccc(OCCN(C)C)cc1)c1ccccc1	Apaf1 inhib 72.2 | Apaf-1 inh conf2 inactive | Rh110 quench inactive
Cc1cc(N2CCN(C(=O)c3ccco3)CC2)n2nc(C)c(-c3ccccc3)c2n1	none (no result: PAD4 inh, GSTO1 inh, Apaf1 inhib)
Cc1sc2ncnc(N3CCC(C(=O)Nc4ccc(Cl)c(Cl)c4)CC3)c2c1C	Apaf1 inhib 41.5 (no result: GSTO1 inh) | Apaf-1 inh conf2 inactive | Rh110 quench inactive
Clc1ccc2c(N/N=C/c3cccnc3)ccnc2c1	none
CN(CC(=O)NCc1ccccc1)CC(=O)Nc1ccc(Cl)c(C(F)(F)F)c1	Apaf1 inhib 53 (no result: GSTO1 inh) | Apaf-1 inh conf2 inactive | Rh110 quench inactive
Cc1n[nH]c(=O)c2c(NC(=O)CSc3ncccn3)oc(C)c12	none
COc1cccc2sc(N(CCN(C)C)C(=O)c3ccc4c(c3)CCCC4)nc12	Apaf1 inhib 50.0 | Apaf-1 inh conf2 inactive | Rh110 quench inactive
CCCN(CC(=O)Nc1ccccc1C)C(=O)C1CCN(c2ncnc3sc(C)c(C)c23)CC1	Apaf1 inhib 48.5 | Apaf-1 inh conf2 inactive | Rh110 quench inactive
COc1cc(C2C(C#N)=C(C)NC3=C2C(=O)c2ccccc23)cc(OC)c1OC (stereo not given)	Apaf1 inhib 54.3 | Apaf-1 inh conf2 inactive | Rh110 quench inactive
COc1ccc(-c2c(C#Cc3ccc(N(C)C)cc3)c3ccccc3n2C)cc1	Apaf1 inhib 57 (no result: GSTO1 inh) | Apaf-1 inh conf2 inactive | Rh110 quench inactive
CCN(CC)C(=O)C1CCN(CC2CC=CCC2)CC1 (stereo not given)	none
O=C(C(Cc1ccccc1)N1C(=O)c2ccccc2C1=O)N1c2ccccc2CCc2ccccc21 (stereo not given)	Apaf1 inhib 40 | Apaf-1 inh conf2 inactive | Rh110 quench inactive
CC1CCC(C(O)(C(=O)O)C2CCCCC2)CC1C (stereo not given)	none (no result: PAD4 inh, GSTO1 inh, Apaf1 inhib)
CCCCCCCNC(=O)C1(CC2CC(c3ccc(Cl)cc3)=NO2)CCNCC1 (stereo not given)	Apaf1 inhib 41.0 | Apaf-1 inh conf2 inactive | Rh110 quench inactive
COc1cc(N(Cc2ccccc2)Cc2ccccc2)c2ncn(C(C)C)c2c1	none (no result: GSTO1 inh)
CC/C(=N\O)c1ccc(OC)c(OC)c1	none
O=Nc1c(-c2ccccc2)cc2ccccn12	none
CCN(Cc1ccccc1)S(=O)(=O)c1ccc(C(=O)N(CCCN(C)C)c2nc3cc(C)cc(C)c3s2)cc1	Apaf1 inhib 42.0 | Apaf-1 inh conf2 inactive | Rh110 quench inactive
COCc1ccc(CN2CCC(C(=O)Nc3cccc(-c4cccc(Cl)c4)c3)CC2)o1	Apaf1 inhib 49.3 | Apaf-1 inh conf2 inactive | Rh110 quench inactive
Cc1cc(C(=O)COc2ccccc2C(N)=O)c(C)n1C	none
CN(C)CCNC(=O)c1ccc(COc2ccc(Cl)cc2Cl)cc1	Apaf1 inhib 46 | Apaf-1 inh conf2 inactive | Rh110 quench inactive
O=S(=O)(Nc1ccccc1)c1ccc(-c2cnc(C3CC3)o2)cc1	none
O=C(NCCCn1ccnc1)c1noc2c1CCc1ccccc1-2	Apaf1 inhib 47 | Apaf-1 inh conf2 inactive | Rh110 quench inactive
CNC(=S)N/N=C/c1c(Cl)cccc1Cl	none
COc1cc(S(=O)(=O)N2CCN(Cc3ccccc3)CC2)ccc1Br	none
Cc1ccc(OCc2nc(-c3ccccn3)no2)cc1	none
COc1ccc(NC(=O)CCn2c(=S)[nH]c3ccccc3c2=O)cc1	Apaf1 inhib 86 | Apaf-1 inh conf2 inactive | Rh110 quench inactive
Cc1ccc(C)c(NC(=O)CCN2CCc3ccccc3C2)c1	none
COc1ccc(-n2c(N)c(C(=O)NCc3ccco3)c3nc4ccccc4nc32)c(OC)c1	GSTO1 inh 37, Apaf1 inhib 65 | Apaf-1 inh conf2 inactive | Rh110 quench inactive
O=C(Cc1cccs1)N(c1ccc(F)cc1)C1(C(=O)NC2CCCCC2)CCCC1	none
COc1ccc(CCN(C)C2CCCN(S(=O)(=O)N(C)C)C2)cc1OC (stereo not given)	none (no result: Apaf1 inhib)
c1ccc(C[C@H]2CN=C(Nc3ccccc3)N2CCCC2CCCCC2)cc1	Apaf1 inhib 47 (no result: GSTO1 inh) | Apaf-1 inh conf2 inactive | Rh110 quench inactive
